Results from different studies.
Protocols differ between the studies behind these lines.
Observed: metabolic stability
Species: human

Compound	system	setting	half-life [min]
CNC(C)Cc1ccc2nsnc2c1 (stereo not drawn)	liver microsomes	0.5 µM	53
CC(C)C[C@H](NC(=O)[C@H](Cc1ccccc1)NC(=O)[C@H](Cc1ccccc1)NC(=O)Cc1ccc(-c2ccccc2)cc1)C(=O)N[C@@H](CCCCN)C(=O)N[C@@H](CCCNC(=N)N)C(=O)N[C@H](C(=O)N[C@@H](Cc1c[nH]c2ccccc12)C(=O)N[C@@H](CCCCN)C(=O)N[C@@H](CCCNC(=N)N)C(=O)O)C(C)C	liver microsomes	1 µM	22.8
CNC(C)Cc1ccc2nonc2c1 (stereo not drawn)	liver microsomes	0.5 µM	> 150
C[C@]12CC[C@H]3[C@@H](CCC4=CC(=O)CC[C@@]43C)[C@@H]1CC[C@@H]2O	hepatocytes	1 µM	6.51
CONC(=O)[C@H]1[C@@H](O)[C@@]2(O)c3c(OC)cc(OC)cc3O[C@@]2(c2ccc(OC)cc2)[C@@H]1c1ccccc1	liver microsomes		120
C[C@]12CC[C@H]3[C@@H](CC=C4CC(O)CC[C@@]43CO)[C@@H]1CCC2O (stereo partly drawn)	liver microsomes		73.6
C[C@]12CC[C@H]3[C@@H](CCC4=CC(=O)CC[C@@]43C)[C@@H]1CC[C@@H]2O	liver microsomes	10 µM, pH 7.4	19.3
COc1ccc([C@@]23Oc4cc(OC)cc(OC)c4[C@@]24N=C(C2CC2)N[C@@]4(O)[C@H](C(=O)N(C)OC)[C@H]3c2ccccc2)cc1	liver microsomes	1 µM, pH 7.4	18.3
CC[C@H](C)[C@H](NC(=O)[C@H](CC(=O)O)NC(=O)[C@H](CS)NC(=O)[C@H](CCCCN)NC(=O)[C@H](CS)NC(=O)[C@H](CCSC)NC(=O)[C@@H]1CCCN1C(=O)[C@H](CCC(N)=O)NC(=O)[C@@H]1CCCN1C(=O)[C@H](CCCNC(=N)N)NC(=O)[C@H](CCCNC(=N)N)NC(=O)[C@H](CCCNC(=N)N)NC(=O)[C@H](CCCNC(=N)N)NC(=O)[C@H](CCC(N)=O)NC(=O)[C@H](CCCNC(=N)N)NC(=O)[C@H](CCCNC(=N)N)NC(=O)[C@H](CCCCN)NC(=O)[C@H](CCCCN)NC(=O)[C@H](CCCNC(=N)N)NC(=O)CN)C(=O)N[C@@H](CC(C)C)C(=O)N[C@@H](CCCCN)C(=O)N[C@@H](C)C(=O)O	liver microsomes	1 µM	6
